Data reported in ChEMBL document CHEMBL1125589, “Verapamil analogues with restricted molecular flexibility” (1991).

Assays:
[1] = species on record: Cavia porcellus; assay: Compound was tested in vitro for chronotropic activity on isolated atria preparations of guinea pig.; type: functional
[2] = species on record: Cavia porcellus; assay: Compound was tested in vitro for ionotropic activity on isolated atria preparations of guinea pig.; type: functional
[3] = species on record: Cavia porcellus; assay: Percent inhibition of [Ca2+] induced contraction on K+ depolarized guinea pig aortic strips at […] concentration; type: functional, Aorta
Summary of the method: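 Guinea pig aortic strips were depolarized with K+, and contraction was induced with Ca2+. Percent inhibition of that contraction was measured with the test agent at 5·10^-4 M. Results are given as means ± SEM, n = 5-6.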

[4] = species on record: Cavia porcellus; assay: Compound was tested in vitro for chronotropic activity on isolated atria preparations of guinea pig at 10E-6 M concentration; type: functional
Summary of the method: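 Chronotropic effect was measured on spontaneously beating isolated guinea pig right atria, with the test agent at 10^-6 M.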

[5] = species on record: Cavia porcellus; assay: Compound was tested in vitro for ionotropic activity on isolated atria preparations of guinea pig at 10E-6 M concentration; type: functional

SMILES | Negative chronotropic activity [1] | Negative ionotropic activity [2] | Ca2+ antagonistic activity [3] | Negative chronotropic activity [4] | Negative ionotropic activity [5]
COc1ccc(CCN(C)[C@H]2CC[C@@](C#N)(c3ccc(OC)c(OC)c3)CC2)cc1OC | 67% | 56% | 66% |  | 
COc1ccc(CCN(C)[C@H]2CC[C@](C#N)(c3ccc(OC)c(OC)c3)CC2)cc1OC | 65% | 52% | 59% |  | 
COc1ccc(CCN(C)CCCC(C#N)(c2ccc(OC)c(OC)c2)C(C)C)cc1OC (centres undefined) [VERAPAMIL] |  |  | 79% | 94% | 60%
